NPY-Y1 PAM-ag: human NPY-Y1 potentiation or agonism, primary screen; activation, % at 3.6 µM; NPY-Y1 expressing cells, potentiator/agonist activation; actives 0.37% (n = 220,000); P25929; in the data active means activation above about 33%, passing the limit was not always enough;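 further: cells stimulated with NPY at EC10 then isoproterenol at EC100; 0% = low agonist plus stimulus and 100% = saturating agonist plus stimulus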
Target sequence (P25929 whole entry, looked up): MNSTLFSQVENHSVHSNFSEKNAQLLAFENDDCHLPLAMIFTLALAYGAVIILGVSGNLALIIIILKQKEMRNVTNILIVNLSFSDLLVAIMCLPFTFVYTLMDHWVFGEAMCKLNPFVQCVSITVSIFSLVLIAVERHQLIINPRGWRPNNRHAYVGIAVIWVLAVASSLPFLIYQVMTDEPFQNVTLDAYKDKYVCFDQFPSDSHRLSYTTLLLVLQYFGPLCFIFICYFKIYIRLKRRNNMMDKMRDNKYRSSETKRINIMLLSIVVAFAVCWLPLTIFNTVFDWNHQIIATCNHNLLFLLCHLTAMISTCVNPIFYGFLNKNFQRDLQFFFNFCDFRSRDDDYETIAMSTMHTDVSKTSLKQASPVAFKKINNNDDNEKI
NPY Y1 blocker: antagonists of human neuropeptide Y receptor Y1; P25929; HEK293-CNG Y1 cells, membrane potential fluorescence; NPY at EC95, then isoproterenol; inhibition, % at 3.6 µM; actives 1% (n = 200,000); AID 1040;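 active means inhibition above the campaign mean inhibition of all tested compounds plus 3 SD, cut at about 20% in these data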;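 further: 0% = DMSO wells given NPY plus isoproterenol and 100% = isoproterenol alone without NPY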
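Test system – HEK293 Y1/CNG channel cell line · Also added – NPY agonist 25 nM, then isoproterenol 1 µM plus Ro 20-1724 25 µM · Compound dosing – one concentration, 3.6 µM, in 0.4% DMSO · Schedule – compound incubation 1 h at room temperature, readout 45 min post-stimulation · Technique – fluorescence, membrane potential probe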
EP2 modulator: EP2 receptor (human) modulation; P43116; EP2-expressing cells, cAMP HTRF FRET, PGE2 co-stimulation; induction, % at 25 µM; actives 0.83% (n = 260,000); AID 940;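 active means compounds whose cAMP rise, as percent of the full-agonist control response, exceeds 60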;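 further: rat C6 glioma line stably carrying human EP2 under a CMV promoter; the protocol text gives 20 µM as final concentration; 100% = response of wells given 1 µM PGE2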
NPY-Y2 antag: blocks the human neuropeptide Y Y2 receptor. inhibition, % at 2.7 µM. P49146. actives 0.99% (n = 140,000). NPY-Y2 expressing cells, antagonist mode; in the data active means inhibition above about 17%;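 further: 0% = vehicle with agonist challenge and 100% = reference antagonist with challenge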
EP2 antag: EP2 receptor (human) inhibition; P43116; C6 glioma cells expressing human EP2, cAMP TR-FRET; cells stimulated with saturating PGE2; inhibition, % at 25 µM; actives 0.52% (n = 260,000); AID 1422;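 active means percent inhibition above 40 after rounding to a whole number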;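 further: rat C6 glioma host cells with rolipram phosphodiesterase inhibitor present; the protocol text gives 20 µM as final concentration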
NPY-Y2 PAM-ag: potentiators or agonists of human neuropeptide Y receptor Y2 | cells expressing NPY-Y2, potentiator/agonist read-out | activation, % at 3.6 µM | actives 0.45% (n = 220,000); in the data active means activation above about 27%;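 further: cells stimulated with NPY near EC25 plus isoproterenol at EC100; 0% = vehicle plus submaximal agonist and 100% = vehicle plus saturating agonist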
The depositor's hits bear a star; ! = a repeat was not active. The list is not random: actives were taken first. Their share in the collection is about 2.8%.

Results for O=C(OCC(=O)c1c[nH]c2ccccc12)c1ccc(Br)o1 ?
NPY-Y1 PAM-ag: 63*; NPY Y1 blocker: -3; EP2 modulator: -3; NPY-Y2 antag: 1; EP2 antag: 7; NPY-Y2 PAM-ag: 70*

How did Cc1cc(C)cc(OCc2nnc(SCC(=O)N3CCCc4ccccc43)o2)c1 do in these assays?
EP2 modulator: -100; EP2 antag: 7

How did CC(=O)c1cccc(Nc2nc(-c3ccccc3)cs2)c1 do in these assays?
NPY-Y1 PAM-ag: 7; NPY Y1 blocker: -10; EP2 modulator: -5; EP2 antag: 5; NPY-Y2 PAM-ag: 9

Results for CC(C)C(NC(=O)c1ccc(C(C)(C)C)cc1)C(=O)Nc1cccc(S(N)(=O)=O)c1 (stereo not drawn) ?
NPY-Y1 PAM-ag: 43*; NPY Y1 blocker: -6; EP2 modulator: 14; EP2 antag: 1; NPY-Y2 PAM-ag: 37*

How did CCn1c(Cn2nnc(-c3ccccc3)n2)nnc1SCC(=O)Nc1ccc(C(C)=O)cc1 do in these assays?
NPY-Y1 PAM-ag: 46*; NPY Y1 blocker: -20; EP2 modulator: -4; NPY-Y2 antag: -9; EP2 antag: 4; NPY-Y2 PAM-ag: 47*

Results for Nc1nc(SCC(=O)C2CCC(Br)CC2)c2[nH]cnc2n1 (stereo not drawn) ?
EP2 modulator: -33; EP2 antag: 49*

How did O=C(Nc1ccc2c(c1)OCO2)C1CCN(C(=O)c2ccc(Cl)cc2)CC1 do in these assays?
NPY-Y1 PAM-ag: -9; NPY Y1 blocker: 2; EP2 modulator: -17; EP2 antag: 9; NPY-Y2 PAM-ag: -21

How did CN1CCN(c2ccc(NC(=O)c3ccc(-c4ccc(Br)cc4)o3)cc2)CC1 do in these assays?
NPY-Y1 PAM-ag: 41*; NPY Y1 blocker: 0; EP2 modulator: -54; EP2 antag: 9; NPY-Y2 PAM-ag: 32*

What do the screens show for `COc1cccc(C2(O)CCN(C(=O)Cc3ccc(OC)c(OC)c3)CC2)c1`?
EP2 modulator: 0; EP2 antag: 7

How did Cc1ccc2c(c1)nnn2C1CCN(S(=O)(=O)c2ccc(S(=O)(=O)N3CCCC3)cc2)CC1 do in these assays?
EP2 modulator: 2; EP2 antag: 13

What do the screens show for `O=C(NC1CCCC1)c1ccccc1OCc1ccccc1`?
NPY-Y1 PAM-ag: -19; NPY Y1 blocker: 10; EP2 modulator: 62*; EP2 antag: 8; NPY-Y2 PAM-ag: -20

How did CN(C)CCN(Cc1cc2cc3c(cc2[nH]c1=O)OCO3)C(=S)Nc1ccccc1 do in these assays?
EP2 modulator: -31; EP2 antag: 9

What do the screens show for `CC1=NOC(=O)/C1=C\c1ccc(-c2ccc(Br)cc2)o1`?
NPY-Y1 PAM-ag: -1; NPY Y1 blocker: 12; EP2 modulator: -69; EP2 antag: 76*; NPY-Y2 PAM-ag: 3

How did CC(C)Oc1ccc(C(=O)Nc2ccc(N3CCOCC3)cc2)cc1 do in these assays?
EP2 modulator: -9; EP2 antag: 18

What do the screens show for `O=C(Nc1cc(C(=O)N2CCCC2)ccc1N1CCCC1)c1ccccc1F`?
NPY-Y1 PAM-ag: 44*; NPY Y1 blocker: -8; EP2 modulator: -1; NPY-Y2 antag: 2; EP2 antag: 8; NPY-Y2 PAM-ag: 39*

What do the screens show for `CCN(Cc1cc2cc(C)ccc2[nH]c1=O)C(=O)COc1ccccc1`?
EP2 modulator: -41; EP2 antag: 6

Results for Cc1nc2cc(NC(=O)/C=C/c3ccc(N(C)C)cc3)ccc2s1 ?
EP2 modulator: -117; EP2 antag: 82*

What do the screens show for `COc1ccc(-c2nc3cnccn3c2NCC2CCCO2)cc1` (stereo not drawn)?
EP2 modulator: -61

How did Cn1c(=O)c(C#N)c(-c2ccc(F)cc2)c2cc(C(=O)c3cc(Cl)cc(Cl)c3O)cnc21 do in these assays?
NPY-Y1 PAM-ag: 58*; EP2 modulator: -43; EP2 antag: 9; NPY-Y2 PAM-ag: 92*

How did CCc1[nH]n2c(=O)cc(C)nc2c1-c1cccs1 do in these assays?
EP2 modulator: 25

What do the screens show for `O=C1NC2=C(C(=O)N(CCCc3ccccc3)C2)C(c2cccs2)N1` (stereo not drawn)?
EP2 modulator: -37

How did C=CC[n+]1c(-c2ccc(C)cc2)csc1Nc1c(C)n(C)n(-c2ccccc2)c1=O do in these assays?
NPY-Y1 PAM-ag: 9; NPY Y1 blocker: 0; EP2 modulator: 33; EP2 antag: 12; NPY-Y2 PAM-ag: 1

Results for COCc1ccc(OC)c(CN2CCc3onc(-c4ccc(F)c(F)c4)c3C2)c1 ?
EP2 modulator: -36; EP2 antag: 3

What do the screens show for `C[C@@H](NC(=O)c1nc[nH]c1C(=O)N[C@@H](Cc1ccccc1)C(=O)OC(C)(C)C)c1ccccc1`?
NPY-Y1 PAM-ag: -7; NPY Y1 blocker: 3; EP2 modulator: 29; EP2 antag: 5; NPY-Y2 PAM-ag: -18

Results for CC(C)(C)NCC(O)c1cc(O)cc(O)c1 (stereo not drawn) ?
NPY-Y1 PAM-ag: 11; NPY Y1 blocker: -2; EP2 modulator: 47; NPY-Y2 antag: 1; EP2 antag: 17; NPY-Y2 PAM-ag: 7

Results for CCc1cc(=O)n2[nH]c(C)c(-c3cccs3)c2n1 ?
EP2 modulator: 18

Results for CNC(=O)c1c(NC(=O)c2ccc(OC(C)C)cc2)sc2c1CCCC2 ?
EP2 modulator: -59; EP2 antag: 13

How did Cc1ccc(CN2CCN(Cc3ccc(C)o3)[C@@H](C)C2)o1 do in these assays?
EP2 modulator: 12; EP2 antag: 43*

Results for CN1CCN(c2ccc3nc(-c4ccc5nc(-c6ccc(O)cc6)[nH]c5c4)[nH]c3c2)CC1 ?
EP2 modulator: 28; EP2 antag: 49*

How did c1ccc(OCc2nc3c4c(ncn3n2)-c2ccccc2CC42CCCC2)cc1 do in these assays?
NPY-Y1 PAM-ag: -2; NPY Y1 blocker: 2; EP2 modulator: 0; NPY-Y2 antag: 8; EP2 antag: 4; NPY-Y2 PAM-ag: -4

How did c1ccc(CN2c3ccccc3-c3nc4ccccc4n3C2c2ccccn2)cc1 (stereo not drawn) do in these assays?
NPY-Y1 PAM-ag: -17; NPY Y1 blocker: 37*; EP2 modulator: 20; NPY-Y2 antag: 19*; EP2 antag: 0; NPY-Y2 PAM-ag: -9

How did Cc1cnc(C(=O)Nc2ccc(S(=O)(=O)N3CCCCCC3)cc2)cn1 do in these assays?
EP2 modulator: 26; EP2 antag: 16

How did COc1ccccc1CNCC(O)(c1ccc(Cl)cc1)c1ccc(Cl)cc1 do in these assays?
NPY-Y1 PAM-ag: -37; NPY Y1 blocker: 21*; EP2 modulator: 39; NPY-Y2 antag: 21*; EP2 antag: 4; NPY-Y2 PAM-ag: -5

How did COC(=O)c1cc2c(ccn2-c2ccc(F)cc2)n1C(C)C do in these assays?
NPY-Y1 PAM-ag: -9; NPY Y1 blocker: 35*; EP2 modulator: 36; NPY-Y2 antag: 21*; EP2 antag: 7; NPY-Y2 PAM-ag: -2

What do the screens show for `COc1ccc(-c2nnc(SCc3ncc(-c4ccccc4)o3)o2)cc1`?
NPY-Y1 PAM-ag: -24; NPY Y1 blocker: 21*; EP2 modulator: -12; NPY-Y2 antag: 21*; EP2 antag: 9; NPY-Y2 PAM-ag: -25

Results for CC(C)(C)C1=NN(CC(=O)NC2CCC2)C(=O)c2cc3sccc3n2C1 ?
EP2 modulator: -8; EP2 antag: 11

How did O=C(c1ccc(Br)s1)N1CCC2(CC1)CC(O)(c1nccs1)CO2 (stereo not drawn) do in these assays?
EP2 modulator: -2

Bioassay records as filed in PubChem BioAssay.
